Laboratory results taken from ChEMBL document CHEMBL1143896, “Discovery of piperazinylimidazo[1,2-a]pyridines as novel S4 binding elements for orally active factor Xa inhibitors” (Bioorg Med Chem, 2008).
pIC50, pKi: −log10 of the molar value. The source made the active and inactive calls. The calls are words filed in the database; no cut-off is given here.

Experiments:
Plasma [1] = assay: Anticoagulant potency in human plasma assessed as concentration required to double prothrombin time; format: functional
In short: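 Compound in DMSO is added to normal human plasma (3% v/v) and preincubated 4 min at 37 °C. Clotting is started with thromboplastin and timed on an automatic coagulometer. Prolongation is measured against a DMSO control. The concentration that doubles clotting time comes from a least-squares regression, as a mean of duplicate measurements.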

Coagulation factor X = Coagulation factor X (Homo sapiens, UniProt P00742); assay: Inhibition of human factor 10a
[2] = AUC in cynomolgus monkey at 3 mg/kg, po; format: ADME, organism-based, Macaca fascicularis; design: dose 3 mg/kg, route oral; details: plasma
In short: (§1)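 Fasted male cynomolgus monkeys (n = 3) are dosed iv in DMA/PEG400 or orally as a 0.5% methylcellulose suspension. Femoral vein blood is taken up to 24 h (from 5 min iv, from 15 min po). Plasma is deproteinized with acetonitrile, diluted with 0.01 mol/L ammonium formate at pH 3.0, and measured by LC/MS/MS. Values are means ± SD of three.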

Trypsin = Trypsin (Homo sapiens, UniProt P07477+P07478+P35030); assay: Inhibition of human trypsin after 30 mins; format: protein assay
In short: (§2)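 Human proteases are incubated with compound for 30 min at 37 °C. Enzyme and substrate pairs are: thrombin 0.080 U/mL with S-2366; trypsin 0.040 µg/mL with S-2222; plasmin 0.040 U/mL with S-2366; kallikrein 0.020 U/mL with S-2302; t-PA 4000 U/mL with S-2288. p-Nitroanilide release is followed continuously for 5 min at 405 nm. Ki comes from Lineweaver–Burk plots at varied substrate levels, as means of three determinations.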

[3] = Total clearance in cynomolgus monkey at 0.3 mg/kg, iv; format: ADME, organism-based, Macaca fascicularis; design: dose 0.3 mg/kg, route intravenous; details: in vivo; in short: as §1
[4] = AUC in cynomolgus monkey at 0.3 mg/kg, iv; format: ADME, organism-based, Macaca fascicularis; design: dose 0.3 mg/kg, route intravenous; details: plasma; in short: as §1
[5] = Volume of distribution at steady state in cynomolgus monkey at 0.3 mg/kg, iv; format: ADME, organism-based, Macaca fascicularis; design: dose 0.3 mg/kg, route intravenous; details: in vivo, read-out: Vdss; in short: as §1
CYP3A4 = CYP3A4 (Homo sapiens, UniProt P08684); assay: Inhibition of human CYP3A4 at 10 uM; format: ADME
In short: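 CYP3A4 from human B-lymphoblastoid cells expressing the enzyme (10 nM) is incubated with 100 µM testosterone and 10 µM compound for 30 min at 37 °C. 6β-Hydroxytestosterone is measured by HPLC-UV and reported as % inhibition.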

Plasma kallikrein = Plasma kallikrein (Homo sapiens, UniProt P03952); assay: Inhibition of human kallikrein after 30 mins; in short: as §2
[6] = Tmax in cynomolgus monkey at 3 mg/kg, po; format: ADME, organism-based, Macaca fascicularis; design: dose 3 mg/kg, route oral; details: in vivo; in short: as §1
[7] = Oral bioavailability in cynomolgus monkey at 3 mg/kg; format: ADME, organism-based, Macaca fascicularis; details: in vivo; in short: as §1
Plasminogen = Plasminogen (Homo sapiens, UniProt P00747); assay: Inhibition of human plasmin after 30 mins; in short: as §2
[8] = Cmax in cynomolgus monkey at 3 mg/kg, po; format: ADME, organism-based, Macaca fascicularis; design: dose 3 mg/kg, route oral; details: in vivo; in short: as §1
[9] = Mean residence time in cynomolgus monkey at 3 mg/kg, po; format: ADME, organism-based, Macaca fascicularis; design: dose 3 mg/kg, route oral; details: in vivo; in short: as §1
Prothrombin = Prothrombin (Homo sapiens, UniProt P00734); assay: Inhibition of human thrombin after 30 mins; in short: as §2
[10] = Drug concentration in cynomolgus monkey at 0.3 mg/kg, iv after 5 mins; format: ADME, organism-based, Macaca fascicularis; design: dose 0.3 mg/kg, route intravenous; details: in vivo, read-out: Drug uptake; in short: as §1
Plasma [11] = assay: Anticoagulant potency in ICR mouse plasma assessed as concentration required to double prothrombin time; format: functional
Mus musculus [12] = assay: Ex vivo anticoagulant potency in ICR mouse blood assessed as prothrombin time at 30 mg/kg, po after 1 hr relative to control; format: functional
In short: (§3)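 Male ICR mice (30–35 g) are fasted >12 h and dosed orally as a suspension in 0.5% methylcellulose; controls get vehicle. At 1 h, blood is drawn from the abdominal aorta under pentobarbital (50 mg/kg ip) into 3.8% citrate (9:1). Plasma is spun at 1000g for 10 min, preincubated 4 min at 37 °C, clotted with thromboplastin and timed. The read-out is the clotting-time ratio versus vehicle controls.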

[13] = target: Tissue-type plasminogen activator (Homo sapiens, UniProt P00750); assay: Inhibition of human tPA after 30 mins; in short: as §2
[14] = Mean residence time in cynomolgus monkey at 0.3 mg/kg, iv; format: ADME, organism-based, Macaca fascicularis; design: dose 0.3 mg/kg, route intravenous; details: in vivo; in short: as §1
Mus musculus [15] = assay: Ex vivo anticoagulant potency in ICR mouse blood assessed as 1.4 times prolongation of prothrombin time at 100 mg/kg, po after 1 hr relative to control; format: functional, organism-based; design: dose 100 mg/kg; in short: as §3
Mus musculus [16] = assay: Ex vivo anticoagulant potency in ICR mouse blood assessed as 1.1 times prolongation of prothrombin time at 30 mg/kg, po after 1 hr relative to control; format: functional, organism-based; design: dose 30 mg/kg; in short: as §3

CYP3A4, sequence (P08684 whole entry): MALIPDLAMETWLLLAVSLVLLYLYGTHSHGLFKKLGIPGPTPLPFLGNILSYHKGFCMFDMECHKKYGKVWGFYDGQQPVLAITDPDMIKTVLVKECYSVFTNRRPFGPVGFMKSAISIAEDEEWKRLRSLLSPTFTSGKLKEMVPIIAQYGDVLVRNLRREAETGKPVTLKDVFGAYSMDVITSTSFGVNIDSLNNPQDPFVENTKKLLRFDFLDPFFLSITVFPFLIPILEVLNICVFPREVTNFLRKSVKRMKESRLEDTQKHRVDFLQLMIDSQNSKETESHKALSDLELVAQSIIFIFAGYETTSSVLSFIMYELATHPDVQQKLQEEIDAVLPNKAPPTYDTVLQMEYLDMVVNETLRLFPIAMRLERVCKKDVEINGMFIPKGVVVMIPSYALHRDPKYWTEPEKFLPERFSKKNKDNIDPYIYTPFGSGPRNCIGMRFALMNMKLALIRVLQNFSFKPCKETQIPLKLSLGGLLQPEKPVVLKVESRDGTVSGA
Coagulation factor X, sequence (P00742 41-179 limits assumed): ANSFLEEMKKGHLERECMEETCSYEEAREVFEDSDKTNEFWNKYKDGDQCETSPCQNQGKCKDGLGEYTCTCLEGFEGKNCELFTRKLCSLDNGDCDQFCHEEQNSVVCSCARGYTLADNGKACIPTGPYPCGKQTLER
Coagulation factor X, sequence (P00742 235-488 limits assumed): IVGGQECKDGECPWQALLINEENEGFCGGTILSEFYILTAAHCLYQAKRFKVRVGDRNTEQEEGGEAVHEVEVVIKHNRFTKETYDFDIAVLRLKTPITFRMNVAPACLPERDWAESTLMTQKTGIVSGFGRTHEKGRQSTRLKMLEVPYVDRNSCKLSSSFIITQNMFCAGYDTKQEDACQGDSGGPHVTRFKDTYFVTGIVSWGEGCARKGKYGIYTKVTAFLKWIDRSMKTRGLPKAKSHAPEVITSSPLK
Plasminogen, sequence (P00747 97-580 limits assumed): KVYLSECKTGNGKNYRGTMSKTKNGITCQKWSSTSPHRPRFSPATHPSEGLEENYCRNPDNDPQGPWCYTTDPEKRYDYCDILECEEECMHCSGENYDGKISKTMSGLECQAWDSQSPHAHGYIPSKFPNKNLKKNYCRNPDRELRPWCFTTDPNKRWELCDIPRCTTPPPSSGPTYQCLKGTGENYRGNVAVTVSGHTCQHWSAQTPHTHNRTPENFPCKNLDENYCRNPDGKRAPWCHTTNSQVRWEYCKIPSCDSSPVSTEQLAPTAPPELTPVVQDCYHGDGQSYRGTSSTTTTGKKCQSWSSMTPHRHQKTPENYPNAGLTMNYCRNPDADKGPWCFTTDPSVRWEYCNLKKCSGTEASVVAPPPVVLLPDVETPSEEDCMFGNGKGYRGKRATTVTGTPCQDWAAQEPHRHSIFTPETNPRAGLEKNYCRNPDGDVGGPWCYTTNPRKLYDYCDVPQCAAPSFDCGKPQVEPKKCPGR
Plasminogen, sequence (P00747 581-810 limits assumed): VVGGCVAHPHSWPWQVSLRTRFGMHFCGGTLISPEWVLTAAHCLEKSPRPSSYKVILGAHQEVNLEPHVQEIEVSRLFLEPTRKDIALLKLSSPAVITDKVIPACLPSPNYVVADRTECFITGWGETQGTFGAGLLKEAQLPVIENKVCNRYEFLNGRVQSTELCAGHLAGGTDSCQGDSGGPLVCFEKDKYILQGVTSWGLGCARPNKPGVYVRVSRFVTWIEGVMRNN
Tissue-type plasminogen activator, sequence (P00750 whole entry): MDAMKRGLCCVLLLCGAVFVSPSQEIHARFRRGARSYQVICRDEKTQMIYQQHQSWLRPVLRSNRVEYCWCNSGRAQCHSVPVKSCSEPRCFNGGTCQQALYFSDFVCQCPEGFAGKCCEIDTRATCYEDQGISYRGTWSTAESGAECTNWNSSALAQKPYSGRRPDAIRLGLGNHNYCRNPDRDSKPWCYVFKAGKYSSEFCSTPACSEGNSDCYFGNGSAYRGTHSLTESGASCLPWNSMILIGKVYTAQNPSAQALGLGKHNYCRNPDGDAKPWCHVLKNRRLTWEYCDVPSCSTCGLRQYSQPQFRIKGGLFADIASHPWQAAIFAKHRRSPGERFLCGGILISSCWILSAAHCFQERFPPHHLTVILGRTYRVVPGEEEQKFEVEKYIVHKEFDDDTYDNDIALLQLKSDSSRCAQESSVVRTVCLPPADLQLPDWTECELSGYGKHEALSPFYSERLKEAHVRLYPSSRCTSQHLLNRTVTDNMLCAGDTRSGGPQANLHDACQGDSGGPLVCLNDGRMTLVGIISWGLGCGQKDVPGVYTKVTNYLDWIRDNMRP
Plasma kallikrein, sequence (P03952 20-390 limits assumed): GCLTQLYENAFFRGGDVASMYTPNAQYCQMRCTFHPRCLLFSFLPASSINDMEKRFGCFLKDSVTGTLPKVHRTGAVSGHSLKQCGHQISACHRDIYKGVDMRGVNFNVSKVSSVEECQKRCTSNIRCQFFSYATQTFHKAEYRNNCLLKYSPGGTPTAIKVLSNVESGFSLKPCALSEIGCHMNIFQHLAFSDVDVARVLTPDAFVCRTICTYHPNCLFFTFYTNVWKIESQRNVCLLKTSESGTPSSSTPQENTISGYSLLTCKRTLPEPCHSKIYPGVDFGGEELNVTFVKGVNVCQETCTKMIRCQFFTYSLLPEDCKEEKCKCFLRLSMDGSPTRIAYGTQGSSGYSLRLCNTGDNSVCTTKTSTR
Plasma kallikrein, sequence (P03952 391-638 limits assumed): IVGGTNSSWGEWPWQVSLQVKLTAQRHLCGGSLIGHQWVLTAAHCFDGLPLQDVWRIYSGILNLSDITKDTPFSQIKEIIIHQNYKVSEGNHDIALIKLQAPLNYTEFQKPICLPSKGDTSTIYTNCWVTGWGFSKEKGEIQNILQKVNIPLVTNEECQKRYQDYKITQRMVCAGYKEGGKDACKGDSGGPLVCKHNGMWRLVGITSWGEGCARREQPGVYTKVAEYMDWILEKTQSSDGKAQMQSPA

| SMILES | 2PT (Plasma [1]) [µM] | pIC50 (Coagulation factor X) | inhibition at 10 µM (CYP3A4) [%] | 2PT (Plasma [11]) [µM] | Ratio (Mus musculus [12]) | further results |
| --- | --- | --- | --- | --- | --- | --- |
| O=C(CCS(=O)(=O)c1ccc2cc(Cl)ccc2c1)N1CCN(c2ccc3nccn3c2)CC1 | 2.9 | 7.06 | – | – | – | – |
| O=C(CCS(=O)(=O)c1ccc2cc(Cl)ccc2c1)N1CCN(c2cccc3nc(CO)cn23)CC1 | 1.4 | 8.05 | 15 | 1.4 | 1.3 | AUC [2]: 2260 ng·h/mL; Ki (Trypsin): > 60000 nM; clearance [3]: 7.33 mL/min/kg; AUC [4]: 730 ng·h/mL; Vd [5]: 0.81 L/kg; pKi (Plasma kallikrein): 4.85; Tmax [6]: 1.33 h; bioavailability [7]: 30.5%; pKi (Plasminogen): < 4.22; Cmax [8]: 500 ng/mL; MRT [9]: 3.6 h; pKi (Prothrombin): 6.02; concentration at 5 min [10]: 540 ng/mL; pKi [13]: < 4.22; pKi (Coagulation factor X): 8.10; MRT [14]: 1.97 h |
| O=C(CCS(=O)(=O)c1ccc2cc(Cl)ccc2c1)N1CCN(c2cccc3ncc([N+](=O)[O-])n23)CC1 | 3.6 | 7.62 | – | – | – | – |
| CC(O)Cc1cn2c(N3CCN(C(=O)CCS(=O)(=O)c4ccc5cc(Cl)ccc5c4)CC3)cccc2n1 (stereo not given) | 1.1 | 7.74 | 33 | 1.5 | 3.2 | – |
| O=C(CCS(=O)(=O)c1ccc2cc(Cl)ccc2c1)N1CCN(c2cccc3ncc(CO)n23)CC1 | 1.7 | 7.54 | – | – | – | – |
| CCOC(=O)Cc1cn2c(N3CCN(C(=O)CCS(=O)(=O)c4ccc5cc(Cl)ccc5c4)CC3)cccc2n1 | 5.1 | 7.03 | – | – | – | – |
| CC(C)(O)c1cn2c(N3CCN(C(=O)CCS(=O)(=O)c4ccc5cc(Cl)ccc5c4)CC3)cccc2n1 | 2.1 | 7.74 | – | – | – | – |
| CC(C)(O)Cc1cn2c(N3CCN(C(=O)CCS(=O)(=O)c4ccc5cc(Cl)ccc5c4)CC3)cccc2n1 | 0.86 | 7.66 | 26 | 1.7 | 2.4 | – |
| CC(O)c1cn2c(N3CCN(C(=O)CCS(=O)(=O)c4ccc5cc(Cl)ccc5c4)CC3)cccc2n1 (stereo not given) | 1.2 | 7.70 | 23 | 1.8 | 2.5 | – |
| CN(C)C(=O)Cc1cn2c(N3CCN(C(=O)CCS(=O)(=O)c4ccc5cc(Cl)ccc5c4)CC3)cccc2n1 | 2.5 | 7.24 | – | – | – | – |
| Nc1cnc2cccc(N3CCN(C(=O)CCS(=O)(=O)c4ccc5cc(Cl)ccc5c4)CC3)n12 | 0.73 | 7.46 | 52 | 1.5 | 2.4 | – |
| NC(=O)Cc1cn2c(N3CCN(C(=O)CCS(=O)(=O)c4ccc5cc(Cl)ccc5c4)CC3)cccc2n1 | 2.1 | 7.35 | – | – | – | – |
| O=C(CCS(=O)(=O)c1ccc2cc(Cl)ccc2c1)N1CCN(c2cccc3nccn23)CC1 | 1.4 | 7.68 | 45 | 1.7 | 2.5 | – |
| CC(=N)N1CC[C@H](Oc2ccc([C@H](Cc3ccc4ccc(C(=N)N)cc4c3)C(=O)O)cc2)C1 [DX-9065A] | 0.81 | – | – | – | – | Activity (Mus musculus [15]): Active; Activity (Mus musculus [16]): Active |
| O=C(CCS(=O)(=O)c1ccc2cc(Cl)ccc2c1)N1CCN(c2ccn3ccnc3c2)CC1 | 2.2 | 7.11 | – | – | – | – |
| CN(C(=O)CCS(=O)(=O)c1ccc2cc(Cl)ccc2c1)C1CCN(c2cccc3nccn23)CC1 | – | 6.08 | – | – | – | – |
| Cc1cn2c(N3CCN(C(=O)CCS(=O)(=O)c4ccc5cc(Cl)ccc5c4)CC3)cccc2n1 | 0.96 | 7.92 | 58 | 1.3 | 2.9 | – |
| CNC(=O)Cc1cn2c(N3CCN(C(=O)CCS(=O)(=O)c4ccc5cc(Cl)ccc5c4)CC3)cccc2n1 | 2 | 7.39 | – | – | – | – |
| CC(=O)Nc1cnc2cccc(N3CCN(C(=O)CCS(=O)(=O)c4ccc5cc(Cl)ccc5c4)CC3)n12 | 1.8 | 7.62 | – | – | – | – |
